# Results taken from ChEMBL document CHEMBL1138269, “Antimicrobial lexitropsins containing amide, amidine, and alkene linking groups” (J Med Chem, 2007).
# What was measured:
# Type in all cases: functional
# Staphylococcus aureus [1] = test: Antibacterial activity against methicillin-sensitive Staphylococcus aureus NCTC 6571
# How it was run: (§1)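 Broth microdilution in Mueller-Hinton broth. Samples were dissolved in sterile water to 200 µg mL-1 as the working solution and doubling dilutions were made across rows. Plates were incubated at 37 °C and inspected visually, with resazurin added as growth indicator. MIC reported in µg mL-1.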
# Enterococcus faecalis = test: Antibacterial activity against Streptococcus faecalis NCTC 775; how it was run: as §1
# [2] = tested on: Mycolicibacterium fortuitum; test: Antibacterial activity against Mycobacterium fortuitum NCTC 10394; how it was run: as §1
# Aspergillus niger = test: Antifungal activity against Aspergillus niger IMI 149007
# How it was run: (§2)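 Antifungal microdilution in Sabouraud broth. Test sample at 200 µg mL-1 working solution in sterile water was serially doubled down successive rows. Incubation was at 25 °C, followed by visual growth check and addition of resazurin indicator. Read-out is MIC in µg mL-1.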
# Candida albicans = test: Antifungal activity against Candida albicans NCPF 3179; how it was run: as §2
# Staphylococcus aureus [3] = test: Antibacterial activity against methicillin-resistant Staphylococcus aureus clinical isolate 1
# How it was run: (§3)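 Broth microdilution MIC against clinical S. aureus isolates (incl. MRSA), run per NCCLS guidelines in 96-well plates. Test sample dissolved in sterile water to a 200 µg mL-1 working concentration, then doubling dilutions in Mueller-Hinton broth. Incubated at 37 °C, growth read visually plus resazurin indicator. MIC reported in µg/mL.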
# Staphylococcus aureus [4] = test: Antibacterial activity against methicillin-resistant Staphylococcus aureus clinical isolate 2; how it was run: as §3
# Staphylococcus aureus [5] = test: Antibacterial activity against methicillin-resistant Staphylococcus aureus clinical isolate 3; how it was run: as §3
# Staphylococcus aureus [6] = test: Antibacterial activity against methicillin-resistant Staphylococcus aureus clinical isolate 4; how it was run: as §3
# Staphylococcus aureus [7] = test: Antibacterial activity against methicillin-resistant Staphylococcus aureus clinical isolate 5; how it was run: as §3
# [8] = Staphylococcus aureus, NCTC 6571, read-out: MIC
# [9] = Enterococcus faecalis, NCTC 775, read-out: MIC
# [10] = Candida albicans, read-out: MIC
SMILES,MIC (Staphylococcus aureus [1]; [8]) [µg/mL],MIC (Enterococcus faecalis; [9]) [µg/mL],MIC [2] [µg/mL],MIC (Aspergillus niger) [µg/mL],MIC (Candida albicans; [10]) [µg/mL],MIC (Staphylococcus aureus [3]) [µg/mL],MIC (Staphylococcus aureus [4]) [µg/mL],MIC (Staphylococcus aureus [5]) [µg/mL],MIC (Staphylococcus aureus [6]) [µg/mL],MIC (Staphylococcus aureus [7]) [µg/mL],MIC (Staphylococcus aureus [1]) [µg/mL],MIC (Enterococcus faecalis) [µg/mL],MIC (Candida albicans) [µg/mL]
COc1cccc(C(=N)Nc2cc(C(=O)Nc3cc(C(=O)Nc4cn(CCCN(C)C)cn4)n(C)c3)n(C)c2)c1,> 50,> 50,> 50,> 50,> 50,–,–,–,–,–,–,–,–
CC(=N)Nc1cc(C(=O)Nc2cc(C(=O)Nc3cc(C(=O)NCCCN4CCOCC4)n(C)c3)n(C)c2)n(C)c1,> 50,> 50,> 50,> 50,> 50,> 64,> 64,> 64,> 64,> 64,–,–,–
Cn1cc(NC(=O)c2cc(NC(=O)c3ccc(NC(=O)c4cnc5ccccc5c4)cc3)cn2C)cc1C(=O)NCCN1CCOCC1,> 50,> 50,> 50,> 50,> 50,–,–,–,–,–,–,–,–
Cn1cc(NC(=O)c2cc(NC(=O)c3ccc(/C=C/c4nc5ccccc5o4)cc3)cn2C)cc1C(=O)NCCN1CCOCC1 (stereo in doubt; 72),–,–,–,–,–,–,–,–,–,–,3,3,50
CSc1ccc(/C=C/c2ccc3cc(C(=O)Nc4cc(C(=O)Nc5cc(C(=O)NCCN6CCOCC6)n(C)c5)n(C)c4)ccc3n2)cc1,> 50,> 50,> 50,> 50,> 50,4,> 64,> 64,> 64,> 64,–,–,–
CN(C)CCCNC(=O)c1cc(NC(=O)c2cc(NC(=O)c3cc(NC(=O)c4ccc(Cl)c(Cl)n4)cn3C)cn2C)cn1C,> 50,> 50,> 50,50,25,–,–,–,–,–,–,–,–
Cn1cc(NC(=O)c2cc(NC(=O)c3csc(/C=C/c4ccc5ccccc5n4)n3)cn2C)cc1C(=O)NCCN1CCOCC1,3,25,> 50,> 50,> 50,8,8,8,8,8,–,–,–
CC(C)CCc1sc(NC(=O)c2cc(NC(=O)c3ccc(/C=C/c4cnc5ccccc5c4)cc3)cn2C)nc1C(=O)NCCN1CCOCC1,> 50,> 50,> 50,> 50,50,–,–,–,–,–,–,–,–
COc1ccc(C(=O)Nc2cc(C(=O)Nc3cc(C(=O)Nc4cn(CCCN(C)C)cn4)n(C)c3)n(C)c2)cc1,> 50,> 50,> 50,> 50,> 50,–,–,–,–,–,–,–,–
Cn1cc(NC(=O)c2cc(NC(=O)c3ccc(/C=C/c4ccc5ccccc5n4)cc3)cn2C)cc1C(=O)NCCN1CCOCC1,50,> 50,> 50,> 50,> 50,–,–,–,–,–,–,–,–
COc1cccc(C(=O)Nc2ccc(C(=O)Nc3cc(C(=O)Nc4cc(C(=O)NCCN5CCOCC5)n(C)c4)n(C)c3)cc2)c1,> 50,> 50,> 50,> 50,> 50,–,–,–,–,–,–,–,–
CN(C)CCCn1cnc(NC(=O)c2cc(NC(=O)c3cc(NC(=O)c4cc5ccccc5cn4)cn3C)cn2C)c1,> 50,> 50,> 50,> 50,> 50,–,–,–,–,–,–,–,–
CN(C)CCCNC(=O)c1cc(NC(=O)c2cc(NC(=O)c3cc(/C=C/c4ccc5ccccc5n4)cn3C)cn2C)cn1C,> 50,> 50,> 50,50,25,–,–,–,–,–,–,–,–
CN(C)CCCNC(=O)c1cc(NC(=O)c2cc(NC(=O)c3cc(NC(=N)c4ccccc4)cn3C)cn2C)cn1C,50,> 50,> 50,50,> 50,–,–,–,–,–,–,–,–
CN(C)CCCn1cnc(NC(=O)c2cc(NC(=O)c3cc(NC=O)cn3C)cn2C)c1,> 50,> 50,> 50,> 50,> 50,–,–,–,–,–,–,–,–
CC(C)CCc1sc(NC(=O)c2cc(NC(=O)c3ccc(/C=C/c4ccc5ccccc5n4)cc3)cn2C)nc1C(=O)NCCN1CCOCC1,> 50,> 50,> 50,> 50,> 50,–,–,–,–,–,–,–,–
CC(=N)Nc1cc(C(=O)Nc2cc(C(=O)Nc3nc(C(=O)NCCCN(C)C)c(CCC(C)C)s3)n(C)c2)n(C)c1,> 50,> 50,> 50,> 50,50,–,–,–,–,–,–,–,–
COc1cccc(C(=O)Nc2cc(C(=O)Nc3cc(C(=O)Nc4cn(CCCN(C)C)cn4)n(C)c3)n(C)c2)c1,> 50,> 50,> 50,> 50,> 50,–,–,–,–,–,–,–,–
COc1cccc(C(=N)Nc2cc(C(=O)Nc3cc(C(=O)Nc4cc(C(=O)NCCN5CCOCC5)n(C)c4)n(C)c3)n(C)c2)c1,> 50,> 50,> 50,> 50,> 50,–,–,–,–,–,–,–,–
CC(C)n1cc(NC(=O)c2cc(NC(=N)c3ccccc3)cn2C)cc1C(=O)Nc1cc(C(=O)NCCCN(C)C)n(C)c1,50,> 50,> 50,> 50,> 50,–,–,–,–,–,–,–,–
CC(=N)Nc1cc(C(=O)Nc2cc(C(=O)Nc3nc(C(=O)NCCCN(C)C)c(C(C)C)s3)n(C)c2)n(C)c1,50,50,> 50,50,> 50,–,–,–,–,–,–,–,–
CC(C)CCc1sc(NC(=O)c2cc(NC(=O)c3ccc(/C=C/c4cc5ccccc5nc4Cl)cc3)cn2C)nc1C(=O)NCCN1CCOCC1,> 50,> 50,> 50,> 50,> 50,–,–,–,–,–,–,–,–
CC(C)CCc1sc(NC(=O)c2cc(NC(=O)c3ccc(/C=C/c4ccc5ccccc5c4)cc3)cn2C)nc1C(=O)NCCN1CCOCC1,> 50,> 50,> 50,> 50,> 50,–,–,–,–,–,–,–,–
CC(C)c1sc(NC(=O)c2cc(NC(=O)c3cc(NC(=O)c4cc5ccccc5cn4)cn3C)cn2C)nc1C(=O)NCCN1CCOCC1,> 50,> 50,> 50,> 50,> 50,–,–,–,–,–,–,–,–
CC(C)c1sc(NC(=O)c2cc(NC(=O)c3cc(NC(=O)c4cc5ccccc5cn4)cn3C)cn2C)nc1C(=O)NCCCN(C)C,50,50,50,> 50,50,–,–,–,–,–,–,–,–

# The next lines start with results.
MIC (Staphylococcus aureus [1]; [8]) [µg/mL],MIC (Enterococcus faecalis; [9]) [µg/mL],MIC [2] [µg/mL],MIC (Aspergillus niger) [µg/mL],MIC (Candida albicans; [10]) [µg/mL],SMILES,MIC (Staphylococcus aureus [3]) [µg/mL],MIC (Staphylococcus aureus [4]) [µg/mL],MIC (Staphylococcus aureus [5]) [µg/mL],MIC (Staphylococcus aureus [6]) [µg/mL],MIC (Staphylococcus aureus [7]) [µg/mL],MIC (Staphylococcus aureus [1]) [µg/mL],MIC (Enterococcus faecalis) [µg/mL],MIC (Candida albicans) [µg/mL]
25,> 50,> 50,> 50,> 50,Cn1cc(NC(=O)c2cc(NC(=O)c3ccc(/C=C/c4ccc5ccccc5c4)cc3)cn2C)cc1C(=O)NCCN1CCOCC1,–,–,–,–,–,–,–,–
25,25,> 50,> 50,> 50,COc1cccc(/C=C/c2cccc(C(=O)Nc3cc(C(=O)Nc4cc(C(=O)NCCCN(C)C)n(C)c4)n(C)c3)c2)c1,–,–,–,–,–,–,–,–
6,50,> 50,50,> 50,CC(C)n1cc(NC(=O)c2cc(NC(=O)c3ccc(Cl)c(Cl)n3)cn2C)cc1C(=O)Nc1cc(C(=O)NCCCN(C)C)n(C)c1,–,–,–,–,–,–,–,–
50,> 50,> 50,50,> 50,CC(=N)Nc1cc(C(=O)Nc2cc(C(=O)Nc3cc(C(=O)NCCN4CCOCC4)n(C)c3)n(C)c2)n(C)c1,–,–,–,–,–,–,–,–
13,50,> 50,50,> 50,COc1cccc(C(=N)Nc2cc(C(=O)Nc3cc(C(=O)Nc4nc(C(=O)NCCCN(C)C)c(C(C)C)s4)n(C)c3)n(C)c2)c1,–,–,–,–,–,–,–,–
13,50,> 50,50,> 50,CC(=N)Nc1cc(C(=O)Nc2cc(C(=O)Nc3cc(C(=O)NCCCN(C)C)n(C)c3)n(C(C)C)c2)n(C)c1,–,–,–,–,–,–,–,–
25,> 50,> 50,25,> 50,COc1cccc(C(=N)Nc2cc(C(=O)Nc3cc(C(=O)Nc4cc(C(=O)NCCCN(C)C)n(C)c4)n(C)c3)n(C)c2)c1,–,–,–,–,–,–,–,–
13,50,> 50,50,> 50,CC(=N)Nc1cc(C(=O)Nc2cc(C(=O)Nc3cc(C(=O)NCCCN(C)C)n(C)c3)n(C)c2)n(C)c1,–,–,–,–,–,–,–,–
25,25,> 50,> 50,> 50,Cn1cc(NC(=O)c2cc(NC(=O)c3ccc(/C=C/c4nc5ccccc5s4)cc3)cn2C)cc1C(=O)NCCN1CCOCC1,–,–,–,–,–,–,–,–
5,10,19,76,76,CC(C)c1sc(NC(=O)c2cc(NC(=O)c3cc(NC=O)cn3C)cn2C)nc1C(=O)NCCCN(C)C,–,–,–,–,–,–,–,–
3,13,> 50,> 50,> 50,COc1cccc(C(=N)Nc2cc(C(=O)Nc3cc(C(=O)Nc4nc(C(=O)NCCCN(C)C)c(CCC(C)C)s4)n(C)c3)n(C)c2)c1,–,–,–,–,–,–,–,–
13,13,> 50,> 50,> 50,COc1cccc(C(=O)Nc2nc(C(=O)Nc3cc(C(=O)Nc4cc(C(=O)NCCC(=N)N)n(C)c4)n(C)c3)c(C(C)C)s2)c1,–,–,–,–,–,–,–,–
